Laboratory results from PubChem BioAssay.
Results filed as inconclusive are left out.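 Rule for the calls, unless noted: active = growth inhibition above 25% in both replicates, a cutoff set 3 SD above the mean; inconclusive = above 25% in only one replicate; inactive = the rest.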

What was measured:
[1] = S. cerevisiae growth inhibition in permissive medium (OD615), pilot counter-assay for S. cerevisiae lifespan shortening project, permissive growth control (AID 705); details: OD615, 24 h, at 10 µM, stronger effect = higher value
Procedure, shortened: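 System: engineered DeaD yeast; Medium: permissive raffinose/galactose medium; Compound dosing: 10 µM single dose, 0.25% DMSO; Incubation: 4 h cell pre-growth, 24 h exposure at 30 °C; Technique: OD at 615 nm; Evaluation: growth inhibition from lowered OD615 after 24 h.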

[2] = S. cerevisiae growth inhibition in restrictive medium, OD615, pilot screen, restrictive growth control, yeast lifespan reduction project (AID 706;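 active = growth inhibition above a set limit, 3 SD over mean compound inhibition, in both replicates, cut at about 43% in these data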;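 note: modified DeaD lifespan yeast strain shifted to restrictive glucose medium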); details: OD615, 48 h, at 10 µM, stronger effect = higher value
Procedure, shortened: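 Material: modified S. cerevisiae; buffer or medium: CSMM-D glucose medium; doses: one concentration, 10 µM final, 0.25% DMSO; incubation: 48 h compound exposure at 30 °C; detection: optical density at 615 nm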

[3] = doxorubicin toxicity protection in MRP-1 cells – H69AR cells, CellTiter-Glo, duplicate, MRP-1 activator project, pilot screen (AID 807;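 active = viability increase at or above a cutoff of the median across tested compounds plus 3 SD, cut at about 8.5% in these data, passing the limit was not always enough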;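 note: compound pretreatment 18-22 h then 72 h combined with doxorubicin; 0% = doxorubicin alone and 100% = vehicle without doxorubicin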); details: H69AR viability with doxorubicin, CellTiter-Glo luminescence; at 10 µM; stronger effect = higher value
[4] = viability of HCT116 without oncogenic beta-catenin – human colon tumor cells, pilot screen (AID 823;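 active = cell viability at or below a set limit in both duplicate runs, the limit being the all-compound median minus 4 SD, cut at about 23% in these data, passing the limit was not always enough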;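 note: 0% = wells killed by 20 µM Hyamine and 100% = untreated DMSO cell wells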); details: HCT116 beta-catenin knockout viability, CellTiter-Glo, 60 h; at 10 µM; stronger effect = lower value
[5] = viability of PTEN-null HCT116 cells – cell-based, HCT116 clonal line, CellTiter-Glo, pilot screen (AID 824;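 active = viability at or below 27.92% in each of two runs, the all-compound median minus 4 SD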;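 note: 0% = 20 µM Hyamine control and 100% = vehicle cell control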); details: HCT116 PTEN-deleted viability, 60 h, at 10 µM, stronger effect = lower value
[6] = RAM pathway blockade in budding yeast – dse1pr::URA3 reporter, 5-FOA selection, pilot screen (AID 869;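 active = inhibition over a set limit, the all-compound mean plus 3 SD, in both replicate runs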;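 note: 0% = DMSO wells with no growth and 100% = 10 µM 1-NA-PP1 with full growth; RAM network block rescues cells from 5-FOA so hits raise OD615 growth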); details: S. cerevisiae dse1pr::URA3 5-FOA growth, OD615, 2 d; at 10 µM; stronger effect = higher value; strain carries analog-sensitive mutant Cbk1 kinase
[7] = RAM signaling pathway blockade in yeast – S. cerevisiae, Pdr1DBD-CYC8 efflux-inhibited sensitized strain, primary screen (AID 1298;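 active = RAM network inhibition above 8.4% in each of two replicates, 3 SD over the compound average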;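 note: 0% = DMSO untreated cells without growth and 100% = 10 µM 1-NA-PP1 full growth; higher means more yeast growth rescued from 5-FOA killing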); details: S. cerevisiae cbk1-as DSE1-URA3 strain, 5-FOA growth OD615, 2 d; at 50 µM; stronger effect = higher value

Nc1c(C(=O)Nc2ccc(Cl)cc2)oc2ccccc12
inactive: growth inhibition [1] -21% | growth inhibition [2] -20.9% | viability increase [3] -4.54% | viability [4] 75.3% | viability [5] 72.9% | inhibition [6] 2.38% | RAM network inhibition [7] 2.51%

COCCCNC(=O)c1oc2ccc(S(=O)(=O)N(C)C3CCCCC3)cc2c1C
inactive: growth inhibition [1] 1.36% | growth inhibition [2] 5.4% | viability increase [3] 0.15% | viability [4] 90.1% | viability [5] 94.2% | inhibition [6] -0.46% | RAM network inhibition [7] 1.23%

CCCN(CC1CC1)S(=O)(=O)c1ccc(S(N)(=O)=O)cc1
inactive: growth inhibition [1] -8.54% | growth inhibition [2] 0.87% | viability increase [3] -1.41% | viability [4] 100% | viability [5] 90.3% | inhibition [6] 0.505% | RAM network inhibition [7] 1.48%

CCN1CCN(C(=O)C2CCN(Cc3nc(-c4ccc(Cl)cc4)oc3C)CC2)CC1
inactive: growth inhibition [1] -10.7% | growth inhibition [2] -25% | viability increase [3] -2.66% | viability [4] 85.8% | viability [5] 79.7% | inhibition [6] 2.88% | RAM network inhibition [7] 2.86%

COc1ccc(CCNC(=O)CCS(=O)(=O)c2cccc3nsnc23)cc1OC
inactive: growth inhibition [1] -10.1% | growth inhibition [2] -13.1% | viability increase [3] -2.17% | viability [4] 96.4% | viability [5] 97.5% | inhibition [6] 0.45% | RAM network inhibition [7] 3.1%

Cc1ccc2oc(=O)c3cnn(CC(=O)NCCN4CCOCC4)c3c2c1
inactive: growth inhibition [1] -5.79% | growth inhibition [2] -12% | viability increase [3] -0.17% | viability [4] 103% | viability [5] 97.7% | inhibition [6] 1.15% | RAM network inhibition [7] 5.06%

CCOC(=O)c1sc(NC(=O)COC(=O)c2ccco2)nc1C
inactive: growth inhibition [1] 4.37% | growth inhibition [2] -12.7% | viability increase [3] -6.43% | viability [4] 87.7% | viability [5] 89.6% | inhibition [6] 1.39% | RAM network inhibition [7] 4.87%

CC1CN(Cc2nc3c(c(=O)n(C)c(=O)n3C)n2Cc2cccc(Cl)c2)CC(C)O1 (stereo not given)
inactive: growth inhibition [1] -4.24% | growth inhibition [2] -9% | viability increase [3] -2.03% | viability [4] 100% | viability [5] 90.8% | inhibition [6] 0.74% | RAM network inhibition [7] 2.81%

CCOC(=O)N(C)OC(=O)Nc1ccc(Cl)c(Cl)c1
inactive: growth inhibition [1] -17.1% | growth inhibition [2] -20.5% | viability increase [3] -0.16% | viability [4] 95.6% | viability [5] 90.8% | inhibition [6] 0.52% | RAM network inhibition [7] 5.93%

CC1CCCCC1NC(=O)CCS(=O)(=O)c1cccc2nonc12 (stereo not given)
inactive: growth inhibition [1] -0.105% | growth inhibition [2] 2.68% | viability increase [3] -2.34% | viability [4] 98.9% | viability [5] 102% | inhibition [6] -0.06% | RAM network inhibition [7] 0.88%

Cc1n[nH]c(C)c1S(=O)(=O)N(CC(=O)N1CCc2ccccc21)c1ccc(C(C)C)cc1
inactive: growth inhibition [1] -9.99% | growth inhibition [2] 9.17% | viability increase [3] -7.59% | viability [4] 89.6% | viability [5] 83.3% | inhibition [6] 1.94% | RAM network inhibition [7] 8.57%

COC(=O)c1ccc(/C=N/n2cnnc2)cc1
inactive: growth inhibition [1] -10.3% | growth inhibition [2] -20% | viability increase [3] -1.44% | viability [4] 101% | viability [5] 89.3% | inhibition [6] 0.79% | RAM network inhibition [7] 4.48%

COc1ccc(C2CC(c3cccc(Cl)c3)n3nc(N)nc3N2)cc1 (stereo not given)
inactive: growth inhibition [1] -3.22% | growth inhibition [2] -3.25% | viability increase [3] -0.53% | viability [4] 99.8% | viability [5] 89.9% | inhibition [6] 1.37% | RAM network inhibition [7] 2.3%

O=C(NCc1cccnc1)c1cccc(S(=O)(=O)N2CCOCC2)c1
inactive: growth inhibition [1] -7.59% | growth inhibition [2] 1.51% | viability increase [3] 0.32% | viability [4] 103% | viability [5] 101% | inhibition [6] 1.6% | RAM network inhibition [7] 0.62%

CCOC(=O)Cn1c(=O)oc2cc(S(=O)(=O)NCc3ccccn3)ccc21
inactive: growth inhibition [1] -14% | growth inhibition [2] -21.4% | viability increase [3] -1.25% | viability [4] 105% | viability [5] 95.1% | inhibition [6] 1.79% | RAM network inhibition [7] 3.14%
